Screening data (PubChem BioAssay)
MrgX1 PAM – allosterically activates human MrgX1 receptor signaling. Q96LB2. MrgX1-HEK293, Fluo-4 calcium flux, FDSS; active compounds read high. B-score at 10 µM. actives 0.63% (n = 310,000);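 active = plate-corrected calcium response at least 3 library SD above typical, normal starting fluorescence, not activating the receptor alone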;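 note: compound read alongside a low EC10 to EC30 dose of BAM8-22 agonist; peak minus trough fluorescence over baseline measured at the second addition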
Target sequence (Q96LB2 whole entry, looked up): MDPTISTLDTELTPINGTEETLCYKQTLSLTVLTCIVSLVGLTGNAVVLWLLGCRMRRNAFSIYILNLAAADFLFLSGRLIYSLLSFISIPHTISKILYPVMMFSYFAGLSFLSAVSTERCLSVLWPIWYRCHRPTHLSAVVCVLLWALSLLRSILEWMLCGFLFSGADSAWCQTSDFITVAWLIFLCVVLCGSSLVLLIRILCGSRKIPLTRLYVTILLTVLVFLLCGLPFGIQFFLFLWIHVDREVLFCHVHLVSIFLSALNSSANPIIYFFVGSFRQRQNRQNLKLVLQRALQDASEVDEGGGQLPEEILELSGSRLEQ
RGS4 pot – RGS4 potentiation or activation. B-score at 10 µM. actives 0.92% (n = 310,000). AID 463111. HEK293 M3R/inducible RGS4, carbachol calcium flux Fluo4; active compounds read low;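 active = B-score of the integrated calcium signal more than 4 SD below the library mean, with starting fluorescence not abnormally high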;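 note: negative B-score means reduced calcium response which marks RGS4 activation or potentiation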
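Reagent: ECmax carbachol challenge; Test system: M3R-expressing HEK293 line, RGS4 induced by doxycycline; Schedule: overnight RGS4 induction, 30 min dye load 37 °C, 20 min compound RT; Detection: calcium dye Fluo4 fluorescence; Read-out: Agonist-evoked peak-minus-minimum fluorescence over baseline, integrated ratio, B score.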
MrgX1 antag – human MrgX1 receptor antagonism, primary screen. MRGX1-HEK293 calcium flux, Fluo-4, BAM8-22 antagonism; active compounds read low. B-score at 10 µM. actives 1.3% (n = 310,000);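 active = calcium-response B-score plate-corrected more than 3 library SD below zero, starting fluorescence within 5 deviations, no agonist response on first addition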;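 note: peak minus trough fluorescence over baseline after final BAM8-22 challenge near maximal dose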
MrgX1 ag – activates human MrgX1 receptor signaling | Q96LB2 | MrgX1-HEK293 cells, Fluo-4 calcium fluorescence, agonist mode; active compounds read high | B-score at 10 µM | actives 0.44% (n = 310,000) | AID 588627;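 active = calcium response B-score plate-corrected fluorescence ratio at least 3 library SD, with starting fluorescence B-score inside 5 SD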
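Material: HEK293 cells stably expressing human MrgX1 receptor | Quantity: 15,000 cells per well | Times: Cells plated overnight, dye loaded 0.5 h 37 °C, 0.5 h room temperature | Measured by: Kinetic Fluo-4 NW fluorescence of intracellular calcium | Control set: Positive and negative controls per plate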
RGS4 block – inhibitors of human RGS4; HEK293 M3R/RGS4 inducible, Fluo-4 calcium flux; active compounds read high; triggered by carbachol at its EC20; AID 463165; P49798; B-score at 10 µM; actives 0.45% (n = 310,000);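 active = B-score, a plate-corrected calcium signal, over three deviations above library mean, with baseline fluorescence within five deviations of library mean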;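 note: RGS4 expression induced by doxycycline in cells with stable M3 receptor; B-score is computed from the integrated fluorescence ratio over baseline after carbachol; higher B-score means a larger calcium signal and so more RGS4 inhibition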
Target sequence (P49798 whole entry, looked up): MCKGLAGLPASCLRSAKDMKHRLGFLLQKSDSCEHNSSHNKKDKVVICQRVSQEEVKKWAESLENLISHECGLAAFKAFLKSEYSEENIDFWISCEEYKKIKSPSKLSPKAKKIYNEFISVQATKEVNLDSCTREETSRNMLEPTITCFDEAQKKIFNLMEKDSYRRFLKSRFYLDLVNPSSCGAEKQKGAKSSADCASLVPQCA
An asterisk follows results filed as active; i = inactive; . = no result shown. Hits are enriched below; roughly 3.5% of the tested compounds scored in any of these assays.

SMILES	MrgX1 PAM	RGS4 pot	MrgX1 antag	MrgX1 ag	RGS4 block
CCC(C)N1C(=O)/C(=C/c2c(NCCCOC(C)C)nc3c(C)cccn3c2=O)SC1=S (stereo not given)	i	.	-11*	i	.
COc1ccnc(Oc2ccccc2)c1C(=O)N/C=N/OCc1ccccc1F	i	i	-5.6*	i	i
COc1ccc(CCNC(=O)CCC(=O)NC2CCCC(C)C2C)cc1OC (stereo not given)	i	i	i	i	i
CN(C)S(=O)(=O)c1cccc(NC(=O)CSc2cccc3cccnc23)c1	i	-7.3*	i	i	i
CCN1CCN(Cc2ccc(NC(=O)c3ccc(C)c(NC(=O)C(=O)c4c[nH]c5ccccc45)c3)cc2C(F)(F)F)CC1	i	-8.8*	i	i	i
Cc1cccc(N=C2C(=O)Nc3c(Cl)cccc32)c1	i	i	i	28*	i
Cc1ccc(NC(=O)c2cc(S(=O)(=O)N(C)C)ccc2N2CCCC2)cc1F	i	i	i	i	i
CCN1C(=O)/C(=C\N(C)C)S/C1=N\S(=O)(=O)c1ccccc1	10*	i	i	i	i
CN1CCN(C2=C(Cl)C(=O)N(c3ccc(Cl)cc3)C2=O)CC1	i	i	i	i	i
O=C(CSc1nnc(-c2ccccc2F)n1C1CC1)Nc1cccnc1Cl	i	i	i	i	i
O=C(OC(C(=O)Nc1cc(Cl)cc(Cl)c1)c1ccccc1)C1=COCCO1 (stereo not given)	i	i	-5.3*	i	i
N/C(Cn1cncn1)=N\NC(=O)c1ccc(Cl)cc1Cl	i	i	-4.5*	i	i
O=P(CCCCCCCCCP(=O)(c1ccccc1)c1ccccc1)(c1ccccc1)c1ccccc1	i	-7*	i	i	i
O=C(c1ccccc1[N+](=O)[O-])N1N=C(c2ccccc2)CC1(O)C(F)(F)F (stereo not given)	i	-9.3*	i	i	i
CCCOC(=O)c1ccc(Oc2coc3c(CN(CC)CC)c(O)ccc3c2=O)cc1	i	-8.6*	i	i	i
COc1cc(/C=C2/C(=N)N3C=CSC3=NC2=O)ccc1OCCCOc1ccccc1C	i	i	i	i	i
O=C(O)CC1(CC(=O)Nc2cc3ccccc3cn2)CCCCC1	i	i	i	i	i
CC[C@@H](C)[C@H](CNC)NC[C@@H](Cc1cccc2ccccc12)NCCc1cccc(C(F)(F)F)c1	i	-9.3*	i	i	i
COc1ccc(OC)c(CNc2ncc(-c3cccc([N+](=O)[O-])c3)n2C)c1	i	-7*	i	i	i
O=C(NCC1CCCO1)c1cccc(S(=O)(=O)N(Cc2ccccc2)c2ccccc2)c1 (stereo not given)	i	i	i	i	i
COc1ccc(-c2c[n+](CC(=O)N3c4ccccc4Sc4ccccc43)c3n2CCC3)cc1	i	-8.9*	i	i	i
COc1cc(/C=C2/C(=O)ON=C2C)cc(Cl)c1O	i	i	i	40*	i
O=C(NCc1cccnc1)c1cc2nc(-c3ccc4c(c3)OCO4)cc(C(F)(F)F)n2n1	i	i	i	i	i
Cc1cc(C)n2nc(C(=O)OCC(=O)c3c[nH]c4ccccc34)nc2n1	i	i	-5.5*	i	i
O=C1C(Cl)=C(NC2CCCCC2)C(=O)N1c1ccc(Cl)cc1	15*	i	i	i	i
SMILES	MrgX1 PAM	RGS4 pot	MrgX1 antag	MrgX1 ag	RGS4 block
COc1ccc(CCC(=O)Nc2nnc(C)s2)cc1	i	i	i	i	i
COc1cccc(CNS(=O)(=O)c2c(C)[nH]c(C)c2C(=O)N2CCCC2)c1	i	i	i	i	i
C/C(=N\OCc1nc2ccccc2c(=O)n1/N=C/c1cc(C)cc([N+](=O)[O-])c1O)c1ccccc1	i	i	i	i	i
O=C(CCN1C(=O)/C(=C\c2cccs2)SC1=S)Nc1ccc(C(=O)O)cc1	i	i	i	i	i
O=C(c1ccccc1Cl)N(Cc1ccc(Br)cc1)N1C(=O)CCCC1=O	i	i	i	i	i
CSc1nc(-c2ccco2)cc(C(F)(F)F)c1C#N	i	i	i	i	i
CC1CCCCN1C(=O)CSc1nc(C2CC2)nc2c1cnn2-c1ccccc1 (stereo not given)	i	-7*	i	i	i
CCOC(=O)c1sc2ncnc(Nc3cccc(C(=O)O)c3)c2c1C	i	i	i	i	i
COc1cccc(C(=O)Nc2nc(-c3ccncc3)cs2)c1	i	i	i	i	i
CC(=O)c1cccc(CN(C)CC2CCCN(CCc3ccccc3C)C2)c1 (stereo not given)	i	-7*	i	i	i
Cc1c(C(=O)O)c(C(=O)O)nc2ccc(N3CCOCC3)cc12	i	i	i	i	i
Cn1c(SCc2ccccc2Cl)nc2c1c(=O)[nH]c(=O)n2C	i	i	i	i	i
COc1ccc(C(=O)NCC2(c3ccccc3)CCCC2)c(OC)c1	10*	i	-10*	i	i
COc1ccc(NC(=O)CO/N=C2\CCCc3nonc32)cc1	i	i	i	i	i
COc1cc(OC)cc(-c2nnc(Sc3ccc(C=O)cc3[N+](=O)[O-])o2)c1	i	i	-4.5*	i	7.2*
OC(C#CCCN1CCCCC1)(c1ccccc1)c1ccccc1	i	i	i	i	i
N#CC(C#N)=Cc1cnc(N2CCN(c3ccccc3)CC2)s1	i	i	i	i	i
Cc1ccc(/C=C2\SC(=S)N(CCCC(=O)Nc3ccccc3C(=O)O)C2=O)cc1	i	i	-5.4*	i	i
O=c1c(Cl)c2oc3ccccc3nc-2c2ccccc12	i	i	-5.7*	i	i
COc1ccc(NC(=O)c2sc3nc(N4CCOCC4)c4c(c3c2N)CC(C(C)C)OC4)c(OC)c1 (stereo not given)	i	i	i	i	i
Cc1cc(-c2ccccc2)nc(N/N=C/c2ccc(O)cc2O)n1	i	-7.2*	i	i	i
Cc1cc(=O)oc2cc(OCC(=O)N3CCN(C(=O)C4COc5ccccc5O4)CC3)ccc12 (stereo not given)	i	i	i	i	i
COc1ccc(C2C(C(=O)c3ccco3)=C(O)C(=O)N2c2nnc(C)s2)cc1 (stereo not given)	i	i	i	i	i
O=C(O)CCNS(=O)(=O)c1cccc2nsnc12	i	.	i	i	.
CCc1ccc(N2CC(O)(c3cccs3)[N+]3=C2SCCC3)cc1 (stereo not given)	i	-7.5*	i	i	i
Cc1cc(=O)[nH]c(SCC(=O)N(CCC#N)c2ccccc2)c1C#N	i	i	i	i	i
